The nature of series [1]: Tmax in Sprague-Dawley rat plasma at 2 mg/kg, po administered as single dose by LC-MS/MS analysis. The series is classed as ADME, organism-based. The procedure, abridged:
(§1)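 Male SD rats, single dose: 0.5 mg/kg i.v. or 2.0 mg/kg p.o. Vehicle is 5% DMSO, 10% Solutol HS 15 and 85% PBS. Heparinized blood is sampled at 5, 15 and 30 min and at 1, 2, 4, 8 and 24 h after dosing. Plasma is reported in ng/mL and brain in ng/g. F is derived from the p.o. and i.v. arms.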

For series [2], the target named is D(2) dopamine receptor (Homo sapiens, UniProt P14416). Briefly: Antagonistic activity at D2 receptor (unknown origin) expressed in CHOK1 cells co-expressing G-alpha 15 assessed as inhibition of dopamine-induced calcium flux by fluo-4 dye based FLIPR assay. It counts as functional, cell-based, CHO-K1. (Calcium assays in cells follow changes in intracellular calcium, usually with a dye or a luminescent sensor.)
Sequence of D(2) dopamine receptor (P14416 whole entry): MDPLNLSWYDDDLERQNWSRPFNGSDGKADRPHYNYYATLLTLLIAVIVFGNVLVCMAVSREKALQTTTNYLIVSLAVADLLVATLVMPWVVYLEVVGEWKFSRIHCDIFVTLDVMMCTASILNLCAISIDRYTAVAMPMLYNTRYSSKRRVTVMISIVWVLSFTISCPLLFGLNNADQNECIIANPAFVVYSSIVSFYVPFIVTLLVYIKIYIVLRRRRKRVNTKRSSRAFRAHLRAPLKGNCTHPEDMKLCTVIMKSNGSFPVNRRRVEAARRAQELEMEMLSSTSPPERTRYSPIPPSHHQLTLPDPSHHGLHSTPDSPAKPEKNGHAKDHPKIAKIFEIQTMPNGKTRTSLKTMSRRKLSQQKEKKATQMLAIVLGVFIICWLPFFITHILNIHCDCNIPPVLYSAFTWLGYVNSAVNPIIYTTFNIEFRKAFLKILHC

The target of series [3] is T1, 5-hydroxytryptamine receptor 2A (Homo sapiens, UniProt P28223). As to conditions: CHO-K1, 10 uM.
T1 sequence (P28223 whole entry): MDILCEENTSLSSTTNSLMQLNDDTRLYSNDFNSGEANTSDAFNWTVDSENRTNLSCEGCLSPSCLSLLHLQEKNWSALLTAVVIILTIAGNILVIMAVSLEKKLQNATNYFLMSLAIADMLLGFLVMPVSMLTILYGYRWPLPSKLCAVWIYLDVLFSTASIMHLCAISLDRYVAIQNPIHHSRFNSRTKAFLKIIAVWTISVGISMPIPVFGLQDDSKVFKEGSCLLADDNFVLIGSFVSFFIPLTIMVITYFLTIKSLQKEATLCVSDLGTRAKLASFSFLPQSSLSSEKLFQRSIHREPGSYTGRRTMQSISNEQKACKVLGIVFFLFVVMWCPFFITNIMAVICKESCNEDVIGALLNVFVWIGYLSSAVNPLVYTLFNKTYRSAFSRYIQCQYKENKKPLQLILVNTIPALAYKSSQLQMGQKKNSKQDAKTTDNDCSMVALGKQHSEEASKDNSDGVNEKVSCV
A short description of series [4]: Apparent clearance in Sprague-Dawley rat plasma at 0.5 mg/kg, iv administered as single dose by LC-MS/MS analysis. It counts as ADME, organism-based. Conditions: read-out: CL(app) (converted). An outline of the steps:
as §1

The nature of series [5]: Cmax in Sprague-Dawley rat brain at 2 mg/kg, po administered as single dose by LC-MS/MS analysis. It counts as ADME, organism-based. The arrangement: dose 2 mg/kg, route oral. An outline of the steps:
as §1

Series [6] has as its target T2, 5-hydroxytryptamine receptor 1A (Homo sapiens, UniProt P08908).
T2 sequence (P08908 whole entry): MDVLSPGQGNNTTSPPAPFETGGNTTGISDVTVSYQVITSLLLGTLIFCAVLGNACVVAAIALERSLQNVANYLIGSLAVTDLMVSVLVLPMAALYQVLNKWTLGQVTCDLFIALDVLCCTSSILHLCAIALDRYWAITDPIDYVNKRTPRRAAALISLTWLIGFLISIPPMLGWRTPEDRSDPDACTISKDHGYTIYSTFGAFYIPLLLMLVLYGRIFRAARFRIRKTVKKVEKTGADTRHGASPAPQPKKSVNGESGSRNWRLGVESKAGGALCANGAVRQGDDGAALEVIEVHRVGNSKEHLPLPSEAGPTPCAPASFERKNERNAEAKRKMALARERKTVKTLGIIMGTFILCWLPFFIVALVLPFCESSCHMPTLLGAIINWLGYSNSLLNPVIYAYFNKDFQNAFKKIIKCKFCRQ
The series is described as follows: Agonist activity at 5-HT1A receptor (unknown origin) expressed in CHOK1 cells co-expressing G-alpha 15 by Fluo-4 dye based FLIPR assay. It counts as cell-based, CHO-K1.

Series [7] deals with Rattus norvegicus. Briefly: Cognitive enhancement effect in Sprague-Dawley rat assessed as reversal of PCP-impaired performance by measuring increase in time spent exploring novel object in comparison to familiar object at 0.1 to 0.2 mg/kg, po administered 60 mins prior to test by novel object recognition assay.
A short description of series [8]: AUC (0 to t) in Sprague-Dawley rat brain at 0.5 mg/kg, iv administered as single dose by LC-MS/MS analysis. The series is classed as ADME, organism-based. The procedure, abridged: as §1
The target in series [9] is T1, 5-hydroxytryptamine receptor 2A. Briefly: Agonist activity at 5-HT2A receptor (unknown origin) expressed in CHOK1 cells co-expressing G-alpha 15 by Fluo-4 dye based FLIPR assay. The series is classed as cell-based, CHO-K1.
Series [10] deals with Rattus norvegicus. The series is described as follows: Toxicity in Sprague-Dawley rat assessed as cataleptogenic effect by measuring time spent in cataleptic position at 1 to 10 mg/kg, po measured after 0.5 to 2 hrs. The series is classed as organism-based. Conditions: in vivo. The procedure, abridged:
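Male SD rats (180–250 g, n = 7) dosed orally at 1.0, 3.0 or 10.0 mg/kg. Forepaws placed on a bar 0.9 cm in diameter, 11 cm high, at 30, 60 and 120 min after dosing. Time held is expressed as a percentage of the 60 s maximum (mean ± SEM).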

Series [11] has as its system Rattus norvegicus. The series is described as follows: Antipsychotic activity in Sprague-Dawley rat assessed as inhibition of conditioned avoidance behavior at 1.0 to 2.0 mg/kg, ip administered as single dose measured after 1 hr. It counts as functional, organism-based. An outline of the steps: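 Male SD rats (150–180 g, 6 per group) trained in automated shuttle-boxes; only rats exceeding 80% avoidance were used. Single i.p. dose of 1.0 or 2.0 mg/kg given 1 h before a 20-trial session. Read-out is percentage of avoidance (mean ± SEM, n = 6), compared with the vehicle group.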

The nature of series [12]: Half life in Sprague-Dawley rat plasma at 2.0 mg/kg, po administered as single dose by LC-MS/MS analysis. It counts as ADME, organism-based. The procedure, abridged: as §1
Series [13] is described as follows: Tmax in Sprague-Dawley rat brain at 2 mg/kg, po administered as single dose by LC-MS/MS analysis. It counts as ADME, organism-based. The procedure, abridged: as §1
Series [14] is described as follows: Oral bioavailability in Sprague-Dawley rat plasma at 2 mg/kg administered as single dose by LC-MS/MS analysis. It counts as ADME, organism-based. The procedure, abridged: as §1
The target of series [15] is T3, Muscarinic acetylcholine receptor M1 (Homo sapiens, UniProt P11229).
T3 sequence (P11229 whole entry): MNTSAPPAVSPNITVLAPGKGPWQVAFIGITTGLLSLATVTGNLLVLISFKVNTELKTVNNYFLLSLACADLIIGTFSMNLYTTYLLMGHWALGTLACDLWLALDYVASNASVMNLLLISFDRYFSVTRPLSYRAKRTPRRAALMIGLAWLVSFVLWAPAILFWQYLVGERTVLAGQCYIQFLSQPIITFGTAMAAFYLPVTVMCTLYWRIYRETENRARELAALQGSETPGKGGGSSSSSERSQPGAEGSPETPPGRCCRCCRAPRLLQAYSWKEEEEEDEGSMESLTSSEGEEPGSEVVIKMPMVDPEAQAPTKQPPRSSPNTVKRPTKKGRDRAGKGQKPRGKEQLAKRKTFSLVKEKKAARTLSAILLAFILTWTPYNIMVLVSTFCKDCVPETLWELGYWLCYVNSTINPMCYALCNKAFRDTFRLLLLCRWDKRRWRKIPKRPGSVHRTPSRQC
The series is described as follows: Displacement of [3H]pirenzepine from recombinant human M1 receptor expressed in CHO cell membranes at 1 uM after 60 mins by scintillation counting method relative to control. Conditions: CHO cell membranes expressing recombinant human M1 receptor, probe [3H]pirenzepine. An outline of the steps: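 Nonspecific binding defined with […]. Filtered on PEI-soaked GF/B and scintillation counted. Expressed as percent inhibition of control specific binding at a single test concentration.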
(In general: Loss of bound radioactivity is the signal in a displacement assay; it reports binding, not function.)

The target in series [16] is D(3) dopamine receptor (Homo sapiens, UniProt P35462). The series is described as follows: Agonist activity at D3 receptor (unknown origin) expressed in cell membranes after 40 mins by [35S]GTPgammaS binding assay. It counts as functional. In general terms: Binding of GTPγS marks nucleotide exchange on a G protein.
Sequence of D(3) dopamine receptor (P35462 whole entry): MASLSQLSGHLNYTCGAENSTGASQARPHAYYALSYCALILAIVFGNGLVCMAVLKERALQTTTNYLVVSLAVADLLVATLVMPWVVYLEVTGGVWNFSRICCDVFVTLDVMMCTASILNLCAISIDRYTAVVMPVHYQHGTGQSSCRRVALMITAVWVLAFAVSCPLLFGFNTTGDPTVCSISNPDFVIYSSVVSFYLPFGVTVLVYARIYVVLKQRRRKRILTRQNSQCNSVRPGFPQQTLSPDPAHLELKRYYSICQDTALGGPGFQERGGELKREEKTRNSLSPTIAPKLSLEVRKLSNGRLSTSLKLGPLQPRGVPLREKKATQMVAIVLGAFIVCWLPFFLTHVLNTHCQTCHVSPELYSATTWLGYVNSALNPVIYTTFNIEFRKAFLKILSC

Active and inactive are the calls of the source. The rule behind the calls is not given here. Where only a bound is given, the exact number is not on record here.

The term Tmax denotes the time at which the peak concentration occurs. Broadly, the IC50 is the concentration that inhibits the measured activity by half. A word on the inhibition: it is the percentage by which the read-out fell short of the control. The term Cmax denotes the highest concentration seen after dosing. What is called EC50 is the concentration giving half of the maximal effect. One may read the AUC(0-t) as the area under the concentration-time curve up to a stated or last time point. A high value points to high exposure. One may read the half-life as how long it takes for the measured level to halve. Read a low half-life as fast loss. In general, bioavailability refers to dose-corrected exposure relative to a reference, in per cent. Read a low bioavailability as poor availability. On to `O=C(N[C@H]1CC[C@H](CCN2CCN(c3nsc4ccccc34)CC2)CC1)c1ccco1`, for which the results for the time of peak concentration (Tmax) in series [1] and in [13] were 0.5 h and 2 h, respectively. Also, in [2], the IC50 is 0.0614 µM. Besides, the inhibition in series [3] amounted to 97%. Moreover, the clearance in series [4] is 4.6 L/h/kg. The Cmax in series [5] was 0.0528 µg/mL. In addition, the 50% effective concentration (EC50) in [6], in [9] and in series [16] was above 10 µM in each case. Further, the result in [7] was Active. The same molecule displayed an AUC(0-t) in series [8] of 1.07 µg·h/mL. For the same molecule, in series [10], the Activity result was “Non-Toxic”. Further, in series [11], the inhibition entry was “Active”. This molecule had a half-life in series [12] of 1.7 h. Besides, in series [14], the bioavailability is 13%. Besides, the inhibition at 1 h, 1 µM in series [15] came to 50.6%.
